# Test results taken from article PMC3336105 (Journal of Medicinal Chemistry, 2008).
# Like-named read-outs stand apart in the source and are kept apart here.
# What was measured:
# [1] = target: PSMA (Homo sapiens, UniProt Q04609); experiment: NAALADase assay; assay type: biochemical
# [2] = tested on: PSMA+ PC3 PIP cells; experiment: In vitro fluorescence microscopy in PC3 PIP and PC3 flu cells; assay type: cell-based, human; settings: excitation 494 nm, emission 628 nm
# How it was run: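 PC3 PIP and PC3 flu cells (10000 per well) were attached overnight at 37 °C in 5% CO2. […] Wells were washed with warm medium for 30 s, mounted, dried 20 min, held overnight at 4 °C, then imaged.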
# [3] = Electronic / fluorescence properties; assay type: physicochemical
# How it was run: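 Test compound (Re tricarbonyl complex) dissolved in ethylene glycol, measured under air or after argon purging. […] Lifetime was measured by a frequency-domain method with 370 nm LED excitation and 540–600 nm bandpass collection. Quantum yield was obtained by the optically dilute method against aerated aqueous [Ru(bpy)3]Cl2 (φ = 0.028, excitation 455 nm).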
# [4] = LNCaP cell extracts, Cheng–Prusoff conversion
# Sequence of PSMA (Q04609 whole entry): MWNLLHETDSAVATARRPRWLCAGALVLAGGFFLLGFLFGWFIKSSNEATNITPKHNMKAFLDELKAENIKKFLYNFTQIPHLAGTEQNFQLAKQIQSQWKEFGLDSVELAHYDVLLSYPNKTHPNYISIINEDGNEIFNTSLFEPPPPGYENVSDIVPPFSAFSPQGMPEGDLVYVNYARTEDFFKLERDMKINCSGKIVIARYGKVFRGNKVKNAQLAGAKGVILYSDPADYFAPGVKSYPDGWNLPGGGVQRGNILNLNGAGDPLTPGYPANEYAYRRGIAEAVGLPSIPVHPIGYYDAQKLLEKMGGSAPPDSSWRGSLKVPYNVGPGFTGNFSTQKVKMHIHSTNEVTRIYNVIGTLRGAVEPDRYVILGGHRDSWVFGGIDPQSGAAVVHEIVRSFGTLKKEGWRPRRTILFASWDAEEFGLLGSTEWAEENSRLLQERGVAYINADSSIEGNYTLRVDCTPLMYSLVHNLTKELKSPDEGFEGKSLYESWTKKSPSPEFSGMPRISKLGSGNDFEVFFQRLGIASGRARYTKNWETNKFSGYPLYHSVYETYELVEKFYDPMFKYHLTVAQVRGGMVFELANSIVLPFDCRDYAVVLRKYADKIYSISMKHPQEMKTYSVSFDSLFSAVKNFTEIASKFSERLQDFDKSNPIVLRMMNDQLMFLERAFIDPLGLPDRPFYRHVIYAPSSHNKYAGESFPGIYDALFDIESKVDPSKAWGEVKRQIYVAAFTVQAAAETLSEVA
smiles,measurement,setting,value
"O=C(O)CCC(NC(=O)NC(CCCCNC(=O)CCCCCCC(=O)NC(CCCCN(Cc1ccccn1)Cc1ccccn1)C(=O)O)C(=O)O)C(=O)O.[Br-].[C-]#[O+].[C-]#[O+].[C-]#[O+].[Re+] (stereo not drawn) [ReL1, Tricarbonyl (2-[3-(5-{7-[5-(bis-pyridin-2-ylmethyl-amino)-1-carboxy-pentylcarbamoyl]-heptanoylamino}-1-carboxy-pentyl)-ureido]-pentanedioic acid) rhenium bromide]",Ki,[1]; [4],10.8 nM
"O=C(O)CCC(NC(=O)NC(CCCCNC(=O)CCCCCCC(=O)NC(CCCCN(Cc1ccc2ccccc2n1)Cc1ccc2ccccc2n1)C(=O)O)C(=O)O)C(=O)O.[Br-].[C-]#[O+].[C-]#[O+].[C-]#[O+].[Re+] (stereo not drawn) [ReL2, Tricarbonyl(2-[3-(5-{7-[5-(bis-quinolin-2-ylmethyl-amino)-1-carboxy-pentylcarbamoyl]-heptanoylamino}-1-carboxy-pentyl)-ureido]-pentanedioic acid) rhenium bromide]",Ki,[1]; [4],0.5 nM
same,"PSMA inhibitory activity, fold higher than ReL1",[1]; relative to ReL1,20 fold
same,fluorescent signal in live cells (internalization),[2],weak but observable fluorescent signal
same,extinction coefficient,[3]; at 321 nm,17200 M⁻¹
same,absorbance maximum,[3]; electronic spectrum,321 nm
same,fluorescence quantum yield,[3]; ethylene glycol under argon,0.018
same,fluorescence emission,[3]; excitation at 321 nm,550 nm
same,fluorescence lifetime,"[3]; λem = 550 nm, ethylene glycol under argon",11.8 μs
"O=C(O)CCC(NC(=O)NC(CCCCNC(=O)CCCCCCC(=O)NCCCCC(C(=O)O)N(Cc1ccccn1)Cc1ccccn1)C(=O)O)C(=O)O.[Br-].[C-]#[O+].[C-]#[O+].[C-]#[O+].[Re+] (stereo not drawn) [ReL3, Tricarbonyl(2-[3-(5-{7-[5-(bis-pyridin-2-ylmethyl-amino)-5-carboxy-pentylcarbamoyl]-heptanoylamino}-1-carboxy-pentyl)-ureido]-pentanedioic acid)rehenium bromide]",Ki,[1]; [4],10.3 nM
"O=C(O)CCC(NC(=O)NC(CCCCNC(=O)CCCCCCC(=O)NC(CCCCN(Cc1ccccn1)Cc1ccccn1)C(=O)O)C(=O)O)C(=O)O (centres unmarked) [Compound L1, 2-[3-(5-{7-[5-(Bis-pyridin-2-ylmethyl-amino)-1-carboxy-pentylcarbamoyl]-heptanoylamino}-1-carboxy-pentyl)-ureido]-pentanedioic Acid]",Ki,[1],15.2 nM
"O=C(O)CCC(NC(=O)NC(CCCCNC(=O)CCCCCCCN(Cc1ccccn1)Cc1ccccn1)C(=O)O)C(=O)O.[Br-].[C-]#[O+].[C-]#[O+].[C-]#[O+].[Re+] (stereo not drawn) [ReL5, Tricarbonyl(2-(3-{5-[8-(bis-pyridin-2-ylmethyl-amino)-octanoylamino]-1-carboxy-pentyl}-ureido)-pentanedioic acid)rhenium bromide]",Ki,[1]; [4],0.91 nM
"O=C(O)CCC(NC(=O)NC(CCCCNC(=O)CCCCCCC(=O)NC(CCCCN(Cc1ccc2ccccc2n1)Cc1ccc2ccccc2n1)C(=O)O)C(=O)O)C(=O)O (centres unmarked) [Compound L2, 2-[3-(5-{7-[5-(Bis-quinolin-2-ylmethyl-amino)-1-carboxy-pentylcarbamoyl]-heptanoylamino}-1-carboxy-pentyl)-ureido]-pentanedioic acid]",Ki,[1]; [4],0.17 nM
"O=C(O)CCC(NC(=O)NC(CCCCN(Cc1ccccn1)Cc1ccccn1)C(=O)O)C(=O)O.[Br-].[C-]#[O+].[C-]#[O+].[C-]#[O+].[Re+] (stereo not drawn) [ReL6, Tricarbonyl(2-{3-[5-(bis-pyridin-2-ylmethyl-amino)-1-carboxy-pentyl]-ureido}-pentanedioic acid)rhenium bromide]",PSMA inhibitory activity (in words),[1],"very low PSMA inhibitory activity, the lowest in the entire series"
same,Ki,[1]; [4],200 nM
"O=C(O)CCC(NC(=O)NC(CCCCNC(=O)CCCCCCC(=O)NCCCCCCN(Cc1ccccn1)Cc1ccccn1)C(=O)O)C(=O)O.[Br-].[C-]#[O+].[C-]#[O+].[C-]#[O+].[Re+] (stereo not drawn) [ReL7, Tricarbonyl(2-[3-(5-{7-[6-(Bis-pyridin-2-ylmethyl-amino)-hexylcarbamoyl]-heptanoylamino}-1-carboxy-pentyl)-ureido]-pentanedioic acid)rhenium bromide]",Ki,[1]; [4],2.06 nM
"O=C(O)CCC(NC(=O)NC(CCCCNC(=O)CCCCCCCN(Cc1ccccn1)Cc1ccccn1)C(=O)O)C(=O)O (centres unmarked) [Compound L5, 2-(3-{5-[8-(Bis-pyridin-2-ylmethyl-amino)-octanoylamino]-1-carboxy-pentyl}-ureido)-pentanedioic Acid]",PSMA inhibitory activity (in words),[1],low nanomolar
